This note sets out measurements from ChEMBL document CHEMBL2169746, “Design, synthesis, and antitumor evaluation of 2,4,6-triaryl pyridines containing chlorophenyl and phenolic moiety” (Eur J Med Chem, 2012).

Broadly, the IC50 is the concentration needed to halve the response being measured. A low value points to greater potency. The term inhibition denotes the percentage by which the read-out fell short of the control.

The test system of one assay is T47D. Briefly: Cytotoxicity against human T47D cells after 2 days by cell counting kit-8 analysis. Type of assay: functional, cell-based. The conditions noted are these: 48 h. The method in brief:
(§1)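 Cells grown per supplier's instructions, seeded at 2-4 × 10⁴ cells/well and incubated overnight in medium with 10% FBS at 37 °C, 5% CO₂. On day 2, after 4 h FBS starvation, medium was replaced with medium containing graded compound concentrations. Absorbance read at 450 nm. IC50 from a four-parameter logistic fit. Three independent experiments in triplicate, mean ± S.D.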
On the technique in general: Formazan colour is commonly taken as a measure of viable cells.

For assay [1], the target named is T1, DNA topoisomerase 1 (Homo sapiens) (UniProt P11387).
T1 sequence (whole entry): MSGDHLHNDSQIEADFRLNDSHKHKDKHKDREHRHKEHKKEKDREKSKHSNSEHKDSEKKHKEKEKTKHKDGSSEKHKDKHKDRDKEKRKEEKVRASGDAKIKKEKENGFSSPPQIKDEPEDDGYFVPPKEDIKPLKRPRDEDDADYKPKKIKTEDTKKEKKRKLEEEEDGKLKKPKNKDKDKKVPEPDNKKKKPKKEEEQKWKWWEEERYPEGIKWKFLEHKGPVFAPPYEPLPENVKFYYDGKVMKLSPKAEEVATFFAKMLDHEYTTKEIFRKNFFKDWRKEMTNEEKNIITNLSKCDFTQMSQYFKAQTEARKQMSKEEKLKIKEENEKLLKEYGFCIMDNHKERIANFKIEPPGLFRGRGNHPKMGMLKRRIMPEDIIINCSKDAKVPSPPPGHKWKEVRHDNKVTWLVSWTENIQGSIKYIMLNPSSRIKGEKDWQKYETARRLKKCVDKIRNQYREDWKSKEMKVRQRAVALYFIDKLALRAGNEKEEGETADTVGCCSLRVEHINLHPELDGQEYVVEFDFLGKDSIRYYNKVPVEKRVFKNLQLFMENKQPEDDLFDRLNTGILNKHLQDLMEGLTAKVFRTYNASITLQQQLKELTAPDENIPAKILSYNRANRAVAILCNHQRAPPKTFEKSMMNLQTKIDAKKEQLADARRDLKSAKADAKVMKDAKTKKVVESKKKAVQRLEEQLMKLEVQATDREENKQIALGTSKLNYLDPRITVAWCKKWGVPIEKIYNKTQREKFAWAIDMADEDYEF
In words: Inhibition of recombinant human DNA topoisomerase-1-mediated relaxation of supercoiled pBR322 at 20 uM after 30 mins using ethidium bromide staining by agarose gel electrophoresis. Summed up:
(§2)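 Compounds from 20 mM DMSO stocks. 100 ng pBR322 plasmid DNA with 1 unit recombinant human topo I, with or without compound, 37 °C for 30 min. Relaxation buffer was 10 mM Tris-HCl pH 7.9, 150 mM NaCl, 0.1% BSA, 1 mM spermidine. Relaxation of supercoiled DNA assessed by gel imaging.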

For assay [2], the target named is DNA topoisomerase 2-alpha (Homo sapiens) (UniProt P11388). In words: Inhibition of human DNA topoisomerase-2alpha-mediated relaxation of supercoiled pBR322 at 100 uM after 30 mins using ethidium bromide staining by agarose gel electrophoresis. Summed up: (§3)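 200 ng supercoiled pBR322 with 1 unit human topo IIα, with or without compound. Buffer was 10 mM Tris-HCl pH 7.9, 50 mM NaCl, 5 mM MgCl₂, 1 mM EDTA, 1 mM ATP and bovine serum albumin. Incubated 30 min at 30 °C, stopped with EDTA. Products run on 1% agarose gel, 25 V, 4 h, TAE buffer. Compound stocks 20 mM in DMSO.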

In a further assay the test system is HCT-15. In words: Cytotoxicity against human HCT15 cells after 2 days by cell counting kit-8 analysis. Type of assay: functional, cell-based. The conditions noted are these: HCT-15, 48 h. The method in brief: as §1
The target of assay [3] is DNA topoisomerase 2-alpha (Homo sapiens) (UniProt P11388). In words: Inhibition of human DNA topoisomerase-2alpha-mediated relaxation of supercoiled pBR322 at 20 uM after 30 mins using ethidium bromide staining by agarose gel electrophoresis. Summed up: as §3
A further assay relates to DU-145. In words: Cytotoxicity against human DU145 cells after 2 days by cell counting kit-8 analysis. The conditions noted are these: DU-145, 48 h. It is filed as functional, cell-based. Summed up:
as §1

A further assay deals with HEK293. Briefly: Cytotoxicity against human HEK293 cells after 2 days by cell counting kit-8 analysis. It is filed as cell-based. Conditions: HEK293, 48 h. Summed up:
as §1

The target of assay [4] is T1, DNA topoisomerase 1 (Homo sapiens). In words: Inhibition of recombinant human DNA topoisomerase-1-mediated relaxation of supercoiled pBR322 at 100 uM after 30 mins using ethidium bromide staining by agarose gel electrophoresis. The method in brief:
as §2

Sequence of DNA topoisomerase 2-alpha (Homo sapiens) (P11388 whole entry): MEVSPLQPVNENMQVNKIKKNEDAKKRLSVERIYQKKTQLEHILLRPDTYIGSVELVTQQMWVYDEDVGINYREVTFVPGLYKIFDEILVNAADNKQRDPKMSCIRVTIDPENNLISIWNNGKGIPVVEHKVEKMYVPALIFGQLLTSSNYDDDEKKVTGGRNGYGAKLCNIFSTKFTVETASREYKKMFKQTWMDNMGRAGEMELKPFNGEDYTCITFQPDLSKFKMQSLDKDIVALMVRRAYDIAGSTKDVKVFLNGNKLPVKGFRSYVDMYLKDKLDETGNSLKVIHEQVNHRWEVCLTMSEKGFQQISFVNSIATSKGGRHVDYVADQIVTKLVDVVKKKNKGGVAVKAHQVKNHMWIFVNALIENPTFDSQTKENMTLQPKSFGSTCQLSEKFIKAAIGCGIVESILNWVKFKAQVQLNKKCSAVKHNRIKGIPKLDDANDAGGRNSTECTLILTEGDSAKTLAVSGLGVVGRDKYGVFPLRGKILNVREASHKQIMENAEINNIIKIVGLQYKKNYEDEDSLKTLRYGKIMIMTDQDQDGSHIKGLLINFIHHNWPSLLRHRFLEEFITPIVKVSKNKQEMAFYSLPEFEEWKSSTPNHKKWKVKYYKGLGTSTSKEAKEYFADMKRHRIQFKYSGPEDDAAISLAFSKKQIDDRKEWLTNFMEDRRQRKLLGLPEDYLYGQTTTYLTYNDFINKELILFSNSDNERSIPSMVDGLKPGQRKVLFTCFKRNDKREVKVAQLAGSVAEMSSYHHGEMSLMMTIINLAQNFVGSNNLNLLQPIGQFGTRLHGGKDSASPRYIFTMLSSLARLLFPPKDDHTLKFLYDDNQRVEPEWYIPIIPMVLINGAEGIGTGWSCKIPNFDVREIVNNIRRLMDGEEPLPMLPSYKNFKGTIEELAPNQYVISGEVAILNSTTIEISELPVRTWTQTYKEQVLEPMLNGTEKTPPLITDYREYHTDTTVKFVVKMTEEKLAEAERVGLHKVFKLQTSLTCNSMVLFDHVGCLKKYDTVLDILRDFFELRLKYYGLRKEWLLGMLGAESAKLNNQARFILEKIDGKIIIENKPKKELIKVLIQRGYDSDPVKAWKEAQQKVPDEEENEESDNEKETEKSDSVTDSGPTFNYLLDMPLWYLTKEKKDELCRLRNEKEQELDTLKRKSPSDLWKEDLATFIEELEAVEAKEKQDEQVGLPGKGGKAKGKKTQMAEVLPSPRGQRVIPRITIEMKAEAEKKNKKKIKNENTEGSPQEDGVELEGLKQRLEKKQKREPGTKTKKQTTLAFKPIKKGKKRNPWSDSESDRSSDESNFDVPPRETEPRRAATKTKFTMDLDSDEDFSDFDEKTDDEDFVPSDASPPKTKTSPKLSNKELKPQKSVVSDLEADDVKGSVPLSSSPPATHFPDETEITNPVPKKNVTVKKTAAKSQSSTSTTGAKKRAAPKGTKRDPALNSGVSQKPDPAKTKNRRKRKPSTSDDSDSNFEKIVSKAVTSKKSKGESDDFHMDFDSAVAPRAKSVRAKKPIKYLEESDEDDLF

Consider `Oc1ccc(-c2cc(-c3ccccc3)nc(-c3ccc(Cl)cc3)c2)cc1`, for which the IC50 in the assay with T47D came out at 4.27 µM; in the assay on HCT-15, 6.92 µM; with DU-145, 7.27 µM; in the assay with HEK293, 4.81 µM. Besides, the inhibition in assay [1] was 55.2%; in assay [2], 80.9%; in assay [3], 44.6%; in assay [4], 68%.

For the molecule `Oc1ccc(-c2cc(-c3ccc(Cl)cc3)nc(-c3ccsc3)c2)cc1`, the half-inhibitory concentration (IC50) in the assay with T47D was found to be 5.49 µM; with HCT-15, 6.24 µM; with DU-145 it was 6.94 µM; with HEK293, 4.86 µM. The inhibition in assay [1] stood at 30.7%; in assay [2], 83.6%; in assay [3] it was 67.1%; in assay [4], 47.7%.

For `Oc1cccc(-c2cc(-c3ccc(Cl)cc3)nc(-c3ccccn3)c2)c1`, the IC50 in the assay with T47D stood at 13.9 µM; in the assay on HCT-15, 13.5 µM; in the assay with DU-145, 8.09 µM; with HEK293, 14 µM. The inhibition in assay [1] came to 0%; in assay [2], 59.4%; in assay [3] it was 13.1%; in assay [4], 30%.

On to `Oc1ccc(-c2cc(-c3cccnc3)nc(-c3cccc(Cl)c3)c2)cc1`, for which the IC50 in the assay on T47D came out at 25.7 µM; with HCT-15 it was 21.3 µM; in the assay on DU-145 it was 22.9 µM; in the assay with HEK293 it was 25.7 µM. The inhibition worked out at 0% in assay [1], 46.9% in assay [2], 0% in assay [3] and 55.2% in assay [4].

As to `Oc1ccc(-c2cc(-c3cccc(Cl)c3)nc(-c3cccs3)c2)cc1`, the IC50 with T47D came to 5.35 µM; in the assay on HCT-15, 5.05 µM; with DU-145, 5.74 µM; in the assay with HEK293, 2.72 µM. Further, the inhibition was 0% in assay [1], 72.4% in assay [2], 0% in assay [3] and 52.4% in assay [4].

`Oc1ccc(-c2cc(-c3ccc(Cl)cc3)nc(-c3cccs3)c2)cc1`: the IC50 with T47D is 6.45 µM; in the assay on HCT-15 it was 6.47 µM; in the assay on DU-145, 7.66 µM; with HEK293, 4.52 µM. Besides, the inhibition in assay [1] worked out at 0%; in assay [2] it was 77.2%; in assay [3], 22%; in assay [4], 38.8%.
